GPR7 antagonist: antagonists of human GPR7 (neuropeptides B/W receptor 1); GPR7-expressing cells, fluorescence antagonist assay; inhibition, % at 4.4 µM; 290,000 compounds, 1.1% hits; AID 1861; in the data active means inhibition above about 16%, passing the limit was not always enough;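 further: cells stimulated with the agonist NPW; 0% = agonist with vehicle and 100% = vehicle without agonist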
CHO parental Ca: signal in parental CHO cells, OX1R antagonist counter-screen. parental CHO-K1, ATP-induced calcium, Fluo-8 fluorescence. inhibition, % at 5.6 µM. 330,000 compounds, 0.63% hits;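 active means inhibition above that plate's mean sample inhibition plus 3 SD, cut at about 26% in these data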;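 further: 0% = ATP-challenged DMSO wells and 100% = DMSO wells without ATP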
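Material – parental CHO cells · Reagent – ATP stimulus · Compound – single nominal dose of 5.6 µM per compound · Detection – Fluo-8 fluorescence · Read-out basis – percent inhibition of calcium signal · Controls – ATP-challenged DMSO wells low, unchallenged DMSO wells high · Repeats – no replicates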
TAAR1 ag: agonists of human TAAR1; CHO RD-HGA16 TAAR1, Fluo-8 calcium fluorescence; vehicle wells 0%, saturating PEA agonist 100%; activation, % at 3 µM; 360,000 compounds, 0.99% hits; AID 624467;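 active means activation above the mean activation of all test compounds in the run plus 3 SD, cut at about 38% in these data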
Target sequence (Q96RJ0 whole entry, looked up): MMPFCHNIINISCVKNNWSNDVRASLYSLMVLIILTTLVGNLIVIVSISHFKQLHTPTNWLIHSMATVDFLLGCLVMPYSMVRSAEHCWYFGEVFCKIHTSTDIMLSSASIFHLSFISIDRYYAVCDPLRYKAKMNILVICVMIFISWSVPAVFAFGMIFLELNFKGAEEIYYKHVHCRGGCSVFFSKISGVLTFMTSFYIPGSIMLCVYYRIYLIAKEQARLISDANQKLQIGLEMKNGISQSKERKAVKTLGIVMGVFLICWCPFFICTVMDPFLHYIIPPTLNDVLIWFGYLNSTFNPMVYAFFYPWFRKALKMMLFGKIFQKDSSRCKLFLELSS
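Assay system – CHO-derived RD-HGA16 cells with stable Gα16 and human TAAR1 · Compound dosing – one-point dosing at 3 µM (nominal) · Incubation – 17-24 h seeding, 75 min 37 °C dye, 30 min RT · Measured by – kinetic Fluo-8 calcium fluorescence · Control set – DMSO vehicle as 0%, PEA at EC100 as 100% · Repeats – single well for each compound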
OX1R antag-1: blocks the human orexin 1 receptor; inhibition, % at 6.6 µM; OX1R-expressing cells, FRET antagonist read-out; 330,000 compounds, 1.8% hits; in the data active means inhibition mostly above about 38%, no sharp cut-off; inactive means mostly below about 40%;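 further: 0% = agonist challenge alone and 100% = reference antagonist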
TAAR1 antag: human TAAR1 antagonism | CHO RD-HGA16 TAAR1, Fluo-8 calcium fluorescence, antagonist | inhibition, % at 3 µM | 360,000 compounds, 1.5% hits | AID 624466;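 active means inhibition above a per-plate cutoff, the mean inhibition of test compounds on that plate plus 3 SD, cut at about 49% in these data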;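 further: 0% = DMSO plus EC80 beta-PEA response and 100% = DMSO alone without agonist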
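Test system: hTAAR1-expressing CHO RD-HGA16 cells, Gα16-coupled; Probe or stimulus: EC80 β-phenethylamine stimulus; Compound dosing: single nominal final test compound concentration of 3 µM; Timing: 140 s kinetic read after compound, 140 s after agonist; Signal: Fluo-8 calcium-sensitive fluorescence; Measure: % inhibition of agonist calcium response; Controls: DMSO and EC80 PEA controls.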
OX1R antag-2: antagonists of human orexin 1 receptor | CHO/OX1R cells, Fluo-8 calcium fluorescence, orexin A | inhibition, % at 5 µM | 330,000 compounds, 0.43% hits | O43613;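 active means inhibition above its plate's threshold, mean inhibition of all tested compounds on the plate plus 3 SD, cut at about 37% in these data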;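 further: 0% = orexin A challenge wells and 100% = SB-334867-A antagonist wells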
TAAR1 ag confirm: confirmation of human TAAR1 agonists. 2,400 compounds, 82% hits. shares compounds with TAAR1 ag. activation, % at 3 µM. CHO RD-HGA16 TAAR1, Fluo-8 calcium fluorescence; scaled: DMSO 0%, maximal phenethylamine 100%;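 active means activation above a cutoff set at the run's mean compound activation plus 3 SD, cut at about 39% in these data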
Ga16 nonsel ag: nonselective agonism, TAAR1 counter-screen. shares compounds with TAAR1 ag. CHO-Ga16 parental, Fluo-8 calcium fluorescence; normalized to maximal ATP response, DMSO zero. activation, % at 3 µM. 2,400 compounds, 50% hits. AID 651787;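 active means activation above the run cutoff, the mean activation over all tested wells plus 3 SD, cut at about 12% in these data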;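 further: 0% = DMSO wells and 100% = maximal ATP response on the peak over basal ratio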
TAAR1 desens: human TAAR1 agonist that also desensitizes the receptor. CHO RD-HGA16 hTAAR1, Fluo-8 calcium, beta-PEA response inhibition. 2,400 compounds, 46% hits. shares compounds with TAAR1 ag. inhibition, % at 3 µM. AID 651951;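 active means inhibition above the run cutoff, the mean inhibition of all test compounds plus 3 SD, cut at about 49% in these data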;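 further: beta-PEA stimulus applied at its EC80; loss of beta-PEA calcium signal after compound pretreatment read as receptor desensitization; 0% = DMSO with beta-PEA at EC80 and 100% = DMSO alone without agonist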
Ga16 nonsel ant: nonselective Ga16 antagonist in TAAR1 agonist counter-screen; inhibition, % at 3 µM; 2,400 compounds, 39% hits; AID 651952; CHO-Ga16 ATP-induced calcium, Fluo-8 fluorescence; shares compounds with TAAR1 ag;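 active means inhibition above the plate's mean compound inhibition plus 3 SD, computed per plate, cut at about 22% in these data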;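 further: 0% = EC80 ATP with DMSO and 100% = DMSO wells without ATP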
* hit, by the source's call; . = no result shown. Sampled rows, rich in hits. Any-hit rate of the full collection: about 4.6%.

SMILES	GPR7 antagonist	CHO parental Ca	TAAR1 ag	OX1R antag-1	TAAR1 antag	OX1R antag-2	TAAR1 ag confirm	Ga16 nonsel ag	TAAR1 desens	Ga16 nonsel ant
Cc1cccc(C(CC(=O)NCCc2ccccc2)c2ccccc2)c1O (configuration not stated)	4	-19	66*	19	30	14	92*	3	61*	4
O=C(O)Cc1ccc2c(c1)Cc1cccnc1O2	.	.	3	.	-20	.	.	.	.	.
N#Cc1cccc(C(Br)S(=O)(=O)c2ccccc2)c1 (configuration not stated)	.	.	1	.	2	.	.	.	.	.
CC1CCN(c2ncnc3c2cnn3Cc2ccc(Cl)cc2)CC1	6	-29	51*	21	25	-12	38*	20*	26	15
O=C(CN1CCc2ccccc2C1)Nc1ccccc1C(F)(F)F	-7	-4	56*	4	4	1	75*	10	52*	4
CCOc1ccc(-c2c(C(=O)N/N=C/c3ccc(OC)cc3)nnn2-c2nonc2N)cc1	-10	-24	51*	24	5	-18	47*	23*	4	4
COc1ccc(/C=C2\SC(N)=NC2=O)cc1	-19	.	-1	.	6	.	.	.	.	.
O=C(NCc1ccccc1)[C@@H]1CCCN1C(=O)[C@H]1CCCN1C(=O)c1ccccc1Cl	.	.	3	.	-13	.	.	.	.	.
Cc1cc(NC(=O)CSCC(=O)Nc2ccc(Cl)c(C(F)(F)F)c2)no1	.	-21	16	25	-10	-21	.	.	.	.
CCOC(=O)c1sc2c(c1C)C(c1cccs1)C1=C(CCCC1=O)N2 (configuration not stated)	4	-10	68*	22	45	21	46*	16*	25	15
O=C(CN(Cc1ccccc1)C(=O)c1csnn1)NCCc1ccccc1	0	-17	75*	10	25	-24	68*	6	34	12
COc1ccc(CNC(=O)c2csc(Cc3ccccc3)n2)cc1	0	-23	14	12	18	-20	.	.	.	.
CC(C)(CNC(=O)c1ccc(S(=O)(=O)Nc2ccc(Cl)cc2)cc1)N1CCOCC1	.	0	65*	-1	21	2	45*	19*	28	23*
Cc1cc(Nc2ccc(Cl)cc2)nc(NCc2ccccc2)n1	4	20	55*	26	-8	-2	81*	35*	53*	29*
O=C(COC(=O)c1cc([N+](=O)[O-])ccc1N1CCOCC1)NC1CCS(=O)(=O)C1 (configuration not stated)	.	-6	1	21	-27	-9	.	.	.	.
O=C1NC[C@@H](CCCCN2C[C@H](Cc3ccccc3)N(CCc3ccc(O)cc3)C(=O)C2=O)N(CCc2ccccc2)C1=O	.	.	4	.	-7	.	.	.	.	.
COCCN=C1Sc2ccccc2[C@@H]2C[C@H]3[C@H](CON3C)CN12	.	.	1	.	-8	.	.	.	.	.
COc1ccc(S(=O)(=O)N2CCC(C(=O)N3CCc4ccccc4C3)CC2)cc1C	-4	-22	52*	7	9	-13	76*	1	20	11
O=C(O)c1ccc(Nc2ccc([N+](=O)[O-])c3nonc23)cc1	1	.	0	.	-3	.	.	.	.	.
Cc1ccc(C(=O)NC(=S)NNC(=O)c2ccc([N+](=O)[O-])cc2)cc1	6	-5	29	9	-14	-23	.	.	.	.
